Assay results reported in ChEMBL document CHEMBL3871266, “Synthesis and cytotoxic activity of novel A-ring cleaved ursolic acid derivatives in human non-small cell lung cancer cells” (Eur J Med Chem, 2016).
Calls of active or inactive are those of the source. The calls are words filed in the database; no cut-off is given here.

What was measured:
[1] = Cytotoxicity against human NCI-H322 cells assessed as reduction in cell viability measured after 72 hrs by CellTiter-Blue cell viability assay; format: functional, cell-based; conditions: Homo sapiens, NCI-H322, 72 h; read-out: IC50
Summary of the method: (§1)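 Monolayer cultures in RPMI-1640 with 10% FBS at 37°C, seeded at 850 (H460 CTR5), 660 (H460 LKB1+/+) or 1780 (H322) cells/well so that the end point reaches 70–80% confluence. Treated 72h; vehicle 0.15% DMSO. CellTiter-Blue added until colour change (50–60, 80–90 or 100–120 min respectively), fluorescence read at 590 nm. IC50 by nonlinear regression; three independent experiments.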

[2] = Cytotoxicity against human LKB1-positive NCI-H460 cells assessed as reduction in cell viability measured after 72 hrs by CellTiter-Blue cell viability assay; format: functional, cell-based; conditions: Homo sapiens, NCI-H460, 72 h; read-out: IC50; summary of the method: as §1
[3] = Cytotoxicity against human NCI-H460 spheroids expressing CTR5 gene assessed as reduction in cell viability measured after 96 hrs by CellTiter-Glo luminescence viability assay; format: functional, cell-based; conditions: NCI-H460, 96 h
Summary of the method: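 Spheroids grown in round-bottom ultralow-attachment wells, 495 (H460 CTR5) or 650 (H322) cells/well. Drug exposure 96h with DMSO vehicle. CellTiter-Glo added, shaken 20 min, left 10 min, then luminescence read. IC50 by nonlinear regression; three independent experiments.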

NCI-H460 [4] = test: Induction of apoptosis in human NCI-H460 cells expressing CTR5 gene assessed as viable cells at 5 uM measured after 72 hrs by Annexin V-Cy5/propidium iodide staining-based flow cytometry (reference value: 93%); format: functional; conditions: NCI-H460, 72 h, read-out: Activity
NCI-H460 [5] = test: Induction of apoptosis in human NCI-H460 cells expressing CTR5 gene assessed as necrotic cells at 5 uM measured after 72 hrs by Annexin V-Cy5/propidium iodide staining-based flow cytometry (reference value: 2.1%); format: functional
NCI-H460 [6] = test: Induction of apoptosis in human NCI-H460 cells expressing CTR5 gene assessed as cleaved PARP level at 3 to 5.5 uM measured after 24 hrs by Western blot analysis; format: functional, cell-based
Summary of the method: (§2)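 Cells were seeded at 3×10^5 (H460) or 4.2×10^5 (H322) per dish and treated 24h later with DMSO or a concentration series for 24h. Lysed in cold RIPA with phosphatase and protease inhibitors, then sonicated. 30 μg protein run on Bis-Tris gels and transferred to nitrocellulose or PVDF. Detection used infrared secondary antibodies on an Odyssey imager. Signal normalized to β-actin or GAPDH and to DMSO control; three independent experiments.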

NCI-H460 [7] = test: Induction of apoptosis in human NCI-H460 cells expressing CTR5 gene assessed as increase in cleavage of procaspase8 at 3 to 4.5 uM measured after 24 hrs by Western blot analysis; format: functional, cell-based; summary of the method: as §2
NCI-H322 [8] = test: Induction of apoptosis in human NCI-H322 cells assessed as increase in cleaved caspase7 level at 3 to 5.5 uM measured after 24 hrs by Western blot analysis; format: functional, cell-based; summary of the method: as §2
[9] = Downregulation of Mcl1 long isoform protein expression in human NCI-H460 cells expressing CTR5 gene at 3 to 4.5 uM measured after 24 hrs by Western blot analysis; format: functional, cell-based; summary of the method: as §2
NCI-H460 [10] = test: Induction of autophagy in human NCI-H460 cells expressing CTR5 gene assessed as acidic vesicular organelle formation at 3 uM measured after 72 hrs by acridine orange dye based flow cytometry (reference value: 91.2%); format: functional
NCI-H460 [11] = test: Induction of apoptosis in human NCI-H460 cells expressing CTR5 gene assessed as viable cells at 20 uM measured after 72 hrs by Annexin V-Cy5/propidium iodide staining-based flow cytometry (reference value: 94.6%); format: functional; conditions: NCI-H460, 72 h, read-out: Activity
NCI-H460 [12] = test: Induction of apoptosis in human NCI-H460 cells expressing CTR5 gene assessed as early apoptotic cells at 20 uM measured after 72 hrs by Annexin V-Cy5/propidium iodide staining-based flow cytometry (reference value: 1.8%); format: functional
NCI-H460 [13] = test: Induction of apoptosis in human NCI-H460 cells expressing CTR5 gene assessed as late apoptotic cells at 20 uM measured after 72 hrs by Annexin V-Cy5/propidium iodide staining-based flow cytometry (reference value: 2.7%); format: functional
NCI-H460 [14] = test: Induction of apoptosis in human NCI-H460 cells expressing CTR5 gene assessed as necrotic cells at 20 uM measured after 72 hrs by Annexin V-Cy5/propidium iodide staining-based flow cytometry (reference value: 0.9%); format: functional
NCI-H460 [15] = test: Induction of apoptosis in human NCI-H460 cells expressing CTR5 gene assessed as viable cells at 4 uM measured after 72 hrs by Annexin V-Cy5/propidium iodide staining-based flow cytometry (reference value: 94.6%); format: functional; conditions: NCI-H460, 72 h, read-out: Activity
NCI-H460 [16] = test: Induction of apoptosis in human NCI-H460 cells expressing CTR5 gene assessed as necrotic cells at 4 uM measured after 72 hrs by Annexin V-Cy5/propidium iodide staining-based flow cytometry (reference value: 0.9%); format: functional
NCI-H460 [17] = test: Induction of apoptosis in human NCI-H460 cells expressing CTR5 gene assessed as viable cells at 4 uM measured after 72 hrs in presence of autophagy inhibitor chloroquine by Annexin V-Cy5/propidium iodide staining-based flow cytometry (reference value: 94.6%); format: functional; conditions: NCI-H460, 72 h, read-out: Activity
NCI-H460 [18] = test: Induction of apoptosis in human NCI-H460 cells expressing CTR5 gene assessed as early apoptotic cells at 4 uM measured after 72 hrs in presence of autophagy inhibitor chloroquine by Annexin V-Cy5/propidium iodide staining-based flow cytometry (reference value: 1.8%); format: functional
NCI-H460 [19] = test: Induction of apoptosis in human NCI-H460 cells expressing CTR5 gene assessed as late apoptotic cells at 4 uM measured after 72 hrs in presence of autophagy inhibitor chloroquine by Annexin V-Cy5/propidium iodide staining-based flow cytometry (reference value: 2.7%); format: functional
NCI-H460 [20] = test: Induction of apoptosis in human NCI-H460 cells expressing CTR5 gene assessed as necrotic cells at 4 uM measured after 72 hrs in presence of autophagy inhibitor chloroquine by Annexin V-Cy5/propidium iodide staining-based flow cytometry (reference value: 0.9%); format: functional
NCI-H460 [21] = test: Decrease in mTOR level in human NCI-H460 cells expressing CTR5 gene at 3 to 5.5 uM measured after 24 hrs by Western blot analysis; format: functional, cell-based; summary of the method: as §2
NCI-H460 [22] = test: Increase in Beclin1 level in human NCI-H460 cells expressing CTR5 gene at 3 to 5.5 uM measured after 24 hrs by Western blot analysis; format: functional, cell-based; summary of the method: as §2
NCI-H460 [23] = test: Increase in lipidation of LC3A/B1 to LC3A/B2 in human NCI-H460 cells expressing CTR5 gene measured after 24 hrs by Western blot analysis; format: functional, cell-based; summary of the method: as §2
NCI-H322 [24] = test: Increase in lipidation of LC3A/B1 to LC3A/B2 in human NCI-H322 cells measured after 24 hrs by Western blot analysis; format: functional, cell-based; summary of the method: as §2
[25] = Downregulation of p62 level in human NCI-H322 cells at 3 to 5.5 uM measured after 24 hrs by Western blot analysis; format: functional, cell-based; summary of the method: as §2
[26] = Upregulation of Beclin1 level in human NCI-H460 cells expressing CTR5 gene at 3.5 uM measured after 24 hrs by reverse-phase protein array method relative to control; format: functional, cell-based
NCI-H460 [27] = test: Induction of autophagy in human NCI-H460 cells expressing CTR5 gene measured after 24 hrs by reverse-phase protein array method; format: functional, cell-based

C=C(C)[C@@H]1CC[C@]2(C)[C@H](C[C@@H](F)C34OC(=O)[C@@]5(CC[C@@H](C)[C@H](C)[C@@H]35)CC[C@]42C)[C@@]1(C)CCC(=O)NCCC
IC50 [1]: 3.3 µM | IC50 [2]: 4.4 µM | IC50 [3]: 5.5 µM | viability at 5 µM (NCI-H460 [4]): 51.9% | Activity (NCI-H460 [5]): 5% | Activity (NCI-H460 [6]): Active | Activity (NCI-H460 [7]): Active | Activity (NCI-H322 [8]): Active | Activity [9]: Dose-dependent effect | Activity (NCI-H460 [10]): 88.6% | viability at 20 µM (NCI-H460 [11]): 94.3% | Activity (NCI-H460 [12]): 2.8% | Activity (NCI-H460 [13]): 2% | Activity (NCI-H460 [14]): 0.9% | viability at 4 µM (NCI-H460 [15]): 77.4% | Activity (NCI-H460 [16]): 3.6% | viability at 4 µM (NCI-H460 [17]): 77.4% | Activity (NCI-H460 [18]): 7.6% | Activity (NCI-H460 [19]): 11.5% | Activity (NCI-H460 [20]): 3.6% | Activity (NCI-H460 [21]): Active | Activity (NCI-H460 [22]): Active | Activity (NCI-H460 [23]): Dose-dependent effect | Activity (NCI-H322 [24]): Dose-dependent effect | Activity [25]: Active | Activity [26]: 5.6% | Activity (NCI-H460 [27]): Active
